From ChEMBL document CHEMBL4265978, “In search of constrained FTY720 and phytosphingosine analogs as dual acting anticancer agents targeting metabolic and epigenetic pathways” (Eur J Med Chem, 2018)
Activity calls are given as the source filed them. The rule behind the calls is not given here.

What was measured:
[1] = test system: FL5.12; assay: Downregulation of CD98 expression in mouse FL5.12 cells at 2.5 uM after 3 hrs by DAPI staining-based FACS analysis relative to control; type: functional
Outline: (§1)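 FL5.12 cells plated at 225-250,000/mL and treated 3 h. 150-200,000 cells stained in triplicate on ice for 30 min with PE-anti-mouse CD98, with PE rat IgG2a κ as isotype control. Read by flow cytometry, gated on viable cells (DAPI exclusion or scatter). Loss given as mean of at least 2 biological replicates.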

[2] = test system: FL5.12; assay: Downregulation of CD98 expression in mouse FL5.12 cells at 10 uM after 3 hrs by DAPI staining-based FACS analysis relative to control; type: functional; outline: as §1
[3] = test system: FL5.12; assay: Cytotoxicity against mouse FL5.12 cells assessed as vacuole formation at 40 uM after 3 hrs by […]; type: functional, cell-based
Outline: (§2)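 FL5.12 cells treated at 200,000/mL for 3 h, then imaged at 100× by brightfield/DIC. At least 5 images per condition, at least 2 biological replicates. Two researchers scored each replicate independently: 0 no vacuoles, + some cells, ++ most cells with at least 1 vacuole, +++ all cells heavily vacuolated.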

[4] = test system: FL5.12; assay: Cytotoxicity against mouse FL5.12 cells after 48 hrs by DAPI or propidium iodide staining-based flow cytometric analysis; type: functional, cell-based; conditions: FL5.12, 48 h
Outline: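 FL5.12 (murine hematopoietic, IL-3-dependent) cells treated at 25,000/mL; viability read at 48 h by DAPI or propidium iodide dye exclusion on flow cytometry. IC50 fitted, reported with 95% confidence interval.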

[5] = test system: FL5.12; assay: Cytotoxicity against mouse FL5.12 cells assessed as vacuole formation at 10 uM after 3 hrs by […]; type: functional, cell-based; outline: as §2
[6] = test system: FL5.12; assay: Downregulation of CD98 expression in mouse FL5.12 cells at 40 uM after 3 hrs by DAPI staining-based FACS analysis relative to control; type: functional; outline: as §1
[7] = test system: FL5.12; assay: Cytotoxicity against mouse FL5.12 cells assessed as vacuole formation at 2.5 uM after 3 hrs by […]; type: functional, cell-based; outline: as §2
[8] = target: Histone deacetylase 1 (Homo sapiens) (UniProt Q13547); assay: Inhibition of human recombinant HDAC1 at 20 uM after 15 to 30 mins by COLOR DE LYS-based colorimetric method
Sequence of Histone deacetylase 1 (Homo sapiens) (Q13547 whole entry): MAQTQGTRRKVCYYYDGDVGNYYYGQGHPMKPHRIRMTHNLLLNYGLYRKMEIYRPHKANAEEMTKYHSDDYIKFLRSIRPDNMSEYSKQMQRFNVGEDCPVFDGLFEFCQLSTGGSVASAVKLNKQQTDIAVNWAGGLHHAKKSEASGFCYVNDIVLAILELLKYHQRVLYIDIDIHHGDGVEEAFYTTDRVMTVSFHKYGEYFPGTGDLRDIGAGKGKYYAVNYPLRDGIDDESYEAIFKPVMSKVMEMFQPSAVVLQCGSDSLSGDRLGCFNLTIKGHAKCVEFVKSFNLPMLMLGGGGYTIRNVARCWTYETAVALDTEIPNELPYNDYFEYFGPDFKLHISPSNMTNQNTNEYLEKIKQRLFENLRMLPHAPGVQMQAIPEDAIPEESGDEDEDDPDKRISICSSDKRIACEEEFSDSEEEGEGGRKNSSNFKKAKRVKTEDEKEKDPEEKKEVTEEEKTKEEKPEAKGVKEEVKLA
Outline: (§3)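 Recombinant HDAC1 or HeLa extract incubated with acetylated lysine substrate at 37°C for 15-30 min. Developer then added: 10-15 min at 37°C with absorbance at 405 nm (colorimetric kit), or 15 min at RT with fluorescence at ex 355/em 460 nm, corrected using ± trichostatin A.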

[9] = target: Histone deacetylase (Homo sapiens) (UniProt Q13547+O15379+Q9UBN7+Q92769+Q9UQL6+Q8WUI4+Q9BY41+Q96DB2+P56524+Q9UKV0+Q969S8); assay: Inhibition of HDAC in human HeLa cell extract at 10 to 20 uM after 15 to 30 mins by COLOR DE LYS-based colorimetric method; type: protein assay; outline: as §3

| Structure (SMILES) | Activity [1] [%] | Activity [2] [%] | Activity [3] | IC50 [4] [µM] | Activity [5] | Activity [6] [%] | Activity [7] | inhibition [8] | inhibition [9] |
| --- | --- | --- | --- | --- | --- | --- | --- | --- | --- |
| Cl.OC[C@H]1NCC[C@@H]1c1ccc(CCCOCc2ccccc2)cc1 | 11 | 14 | inactive | 10.9 | inactive | 51 |  |  |  |
| Cc1nc(CCCCCCCc2ccc([C@H]3CCN[C@@H]3CO)cc2)co1.Cl | 5 | 33 | inactive | 8.4 | inactive | 61 |  |  |  |
| CCCCCCCCc1ccc(C(=O)[C@H]2C[C@H](O)CN2)cc1.Cl | 12 | 51 | Active | 15.3 | Active | 41 | inactive |  |  |
| CCCCCCCCc1ccc(C(=O)C[C@@H]2CCCN2)cc1.Cl | 28 | 57 |  | 2.5 | Active |  | Active |  |  |
| CCCCCCCCc1ccc(C(=O)[C@H]2C[C@H](CO)CN2)cc1.Cl | 0 | 19 | Active | 19.6 | inactive | 61 | inactive |  |  |
| CCCCCCCCc1ccc(C[C@@H]2C[C@@H](O)CN2)cc1 | 40 | 63 |  | 2.2 | Active |  | Active |  |  |
| Cc1nc(/C=C/CCCCCc2ccc([C@H]3CCN[C@@H]3CO)cc2)co1.Cl | 5 | 18 | inactive | 10.2 | inactive | 61 |  |  |  |
| CC(=O)CCCCCCc1ccc([C@H]2CCN[C@@H]2CO)cc1.Cl | -15 | -8 | inactive | 15.1 | inactive | 23 |  |  |  |
| CCCCCCCCc1ccc(C(=O)[C@H]2C[C@H](OP(=O)(O)O)CN2)cc1.Cl |  | -9 | inactive | 12.8 | inactive | 0 | inactive |  |  |
| CCCCCCCCc1ccc(C(=O)[C@@H]2C[C@@H](O)CN2)cc1.Cl | 2 | 9 | Active | 28.1 |  | 48 | inactive |  |  |
| CCCCCCCCc1ccc(C(C[C@@H]2CCCN2)OC)cc1.Cl (stereo not given in full) | 16 | 58 |  | 3 | Active |  | inactive |  |  |
| CCCCCCCCc1ccc(C(=O)C[C@H]2C[C@H](CO)CN2)cc1.Cl | 44 | 60 |  | 2 | Active |  | Active | inactive |  |
| CCCCCCCCc1ccc([C@@H]2CC[C@H]3C[C@H](CO)CN32)cc1.Cl | 0 | 32 | Active | 12.2 | inactive | 68 | inactive |  |  |
| CCCCCCCCc1ccc(CC(=O)[C@@H]2C[C@@H](OP(=O)(O)O)CN2)cc1.Cl |  | 3 | inactive | 25 | inactive | 0 |  |  | inactive |
| CCCCCCCCc1ccc(CCC(N)(CO)CO)cc1 [FINGOLIMOD] | 30 | 63 |  | 2.1 | Active |  | Active |  |  |
| CCCCCCCCc1ccc(C(=O)CC[C@@H]2C[C@@H](O)CN2)cc1.Cl | 15 | 52 |  | 2.1 | Active |  | Active |  |  |
| CCCCCCCCc1ccc(C(=O)[C@@H]2C[C@@H](OP(=O)(O)O)CN2)cc1.Cl |  | 3 | inactive | 12.9 | inactive | -8 | inactive |  |  |
| CCCCCCCCc1ccc(C(=O)[C@@H]2CCCN2)cc1.Cl | -21 | -4 | Active | > 40 | inactive | 33 | inactive |  |  |
| CCCCCCCCc1ccc(CC(=O)[C@H]2C[C@H](O)CN2)cc1.Cl | 11 | 16 | Active | 17.1 | inactive | 54 | inactive |  |  |
| CCCCCCCCc1ccc(C(=O)CC[C@H]2C[C@H](CO)CN2)cc1.Cl | 8 | 46 |  | 4 | Active |  | inactive |  |  |
| CCCCCCCCc1ccc(CC[C@@H]2CCCN2)cc1.Cl | 41 | 63 |  | 2.8 | Active |  | Active |  |  |
| CCCCCCCCc1ccc(CC(=O)[C@H]2C[C@H](OP(=O)(O)O)CN2)cc1.Cl |  | 5 | inactive | 25.3 | inactive | 8 |  |  | inactive |
| CCCCCCCCc1ccc(CC(O)[C@H]2C[C@H](O)CN2)cc1.Cl (stereo not given in full) | 9 | 62 |  | 1.8 | Active |  | inactive |  | inactive |
| O=C(CCCCCCC(=O)Nc1ccccc1)NO |  |  |  |  | Active |  |  |  |  |
| CCCCCCCCc1ccc(C(=O)C[C@@H]2C[C@@H](O)CN2)cc1.Cl | 22 | 46 |  | 2.1 | Active |  | Active |  |  |
| CCCCCCCCc1ccc(CC(O)[C@@H]2C[C@@H](O)CN2)cc1.Cl (stereo not given in full) | 19 | 62 |  | 3 | Active |  | Active |  | inactive |
| CCCCCCCCc1ccc([C@H]2CCN[C@@H]2CO)cc1 | 41 | 66 |  | 2.1 | Active |  | Active |  |  |
| CCCCCCCCc1ccc(CC(=O)[C@@H]2C[C@@H](O)CN2)cc1.Cl | 13 | 23 | Active | 18.6 | inactive | 59 | inactive |  |  |
